An excerpt weighted towards active compounds, which were near 2.1% of everything screened.
STEP block – STEP (human) phosphatase inhibition | P54829 | recombinant STEP, OMFP fluorogenic substrate, fluorescence | inhibition, % at 20 µM | 360,000 compounds, 0.25% hits | AID 588621;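 active means inhibition at 20 µM, scaled per plate between control wells, above about 37%, limit read from the data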
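medium = Bis-Tris buffer pH 6.0, 2.5 mM DTT, 0.005% Tween 20 | test system = STEP (striatal-enriched tyrosine phosphatase) enzyme, cell-free | measure = normalized % inhibition | compound dosing = 20 µM, 1% DMSO | also added = 25 µM OMFP | schedule = reaction 20 min, ambient temperature | measured by = fluorescence read at 480 nm ex / 540 nm em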
SUMO1-SIM PPI – modulators of human SUMO1-mediated protein-protein interactions; P63165; SUMO1 binding to a labelled peptide, TR-FRET, 1 h; inhibition, % at 20 µM; 360,000 compounds, 0.33% hits; in the data active means inhibition above about 37%
Target sequence (P63165 whole entry, looked up): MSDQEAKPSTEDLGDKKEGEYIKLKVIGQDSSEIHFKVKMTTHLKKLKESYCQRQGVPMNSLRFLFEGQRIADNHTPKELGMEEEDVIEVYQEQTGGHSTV
GRK2 inh – blocks RNA aptamer binding to human GRK2; inhibition of aptamer binding, % at 10 µM; AID 488847; bead flow cytometry, FAM-aptamer displacement from GRK2; 330,000 compounds, 0.59% hits;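 active means inhibition of aptamer binding above 40%, roughly 3 SD of noise, on plates passing a quality check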;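 further: median bead fluorescence of bound FAM aptamer so fluorescent compounds give negative values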
LMPTP block – LMPTP (human) inhibition; 360,000 compounds, 0.22% hits; inhibition, % at 20 µM; P24666; AID 651560; recombinant LMPTP-A, OMFP fluorogenic substrate, fluorescence intensity;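 active means compounds that cut the enzyme signal by at least half of the control window in the single-dose screen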
Target sequence (P24666 whole entry, looked up): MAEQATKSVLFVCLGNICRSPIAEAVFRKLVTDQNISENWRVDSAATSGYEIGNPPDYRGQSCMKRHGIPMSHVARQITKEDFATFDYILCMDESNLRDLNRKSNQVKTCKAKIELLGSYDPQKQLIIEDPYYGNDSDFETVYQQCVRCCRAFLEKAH
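Buffer or medium: Bis-Tris pH 6.0, DTT, detergent; Assay system: LMPTP-A enzyme; Quantity: 0.625 nM enzyme; Detection: endpoint fluorescence intensity; Times: 50 min dark incubation at room temperature; Controls: substrate-only low control, DMSO enzyme-plus-substrate high control; Doses: single 20 µM dose; Read-out: percent inhibition versus substrate-only and uninhibited controls; Reagent: 400 µM OMFP.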
DNMT1 inh – inhibitors of human DNMT1 | P26358 | DNMT1 molecular beacon, Hinp1I cleavage, fluorescence | inhibition (reported as % activation of signal), % at 10 µM | 360,000 compounds, 0.83% hits; in the data active means inhibition above about 50%
Scp1 inh – inhibitors of human Scp-1 phosphatase | Q9GZU7 | Recombinant Scp1, phosphopeptide, malachite green phosphate absorbance | inhibition, % at 20 µM | 340,000 compounds, 0.88% hits;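 active means inhibition above about 50% at 20 µM, limit read from the data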
Target sequence (Q9GZU7 76-261 limits assumed): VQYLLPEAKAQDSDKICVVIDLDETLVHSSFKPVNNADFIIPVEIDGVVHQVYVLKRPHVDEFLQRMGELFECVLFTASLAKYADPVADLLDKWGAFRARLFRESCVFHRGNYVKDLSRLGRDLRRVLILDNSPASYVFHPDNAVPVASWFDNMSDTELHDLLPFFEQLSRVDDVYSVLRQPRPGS
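Incubation: 45 min enzyme reaction at room temperature / System: truncated SCP-1 phosphatase (76-261aa) / Reagent: Phospho 17-mer peptide substrate / Buffer or medium: Acidic Tris acetate buffer with magnesium and detergent / Signal: absorbance at 630 nm / Doses: one concentration, 20 µM, with 1.0% DMSO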
DNMT1 interf DR – counter-screen for DNMT1 inhibitors: spectral interference, dose response; 200 tested, under 10 active; shares compounds with DNMT1 inh; molecular beacon fluorescence; IC50, µM; call rule not given here
DNMT1 confirm – DNMT1 inhibition confirmation, single concentration. 2,300 compounds, 8% hits. inhibition, % at 10 µM. DNMT1 molecular beacon HinP1I cleavage, fluorescence. shares compounds with DNMT1 inh;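 active means average inhibition of at least 30% in the single-concentration confirmation test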
Beacon interf – counter-screen for DNMT1 inhibitors: spectral interference | activation (fluorescence interference), % at 10 µM | shares compounds with DNMT1 inh | DNMT1 molecular beacon spectral interference counterscreen, fluorescence 485/520 | 2,300 compounds, 1% hits;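 active means activation of at least 30% at 10 µM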;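 further: DNMT1 catalytic domain with a HinP1I cleavage step and a FAM/dabcyl DNA beacon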
Hits are given with their value; 0 = inactive; - = no result given; ! = repeats disagree.

SMILES	STEP block	SUMO1-SIM PPI	GRK2 inh	LMPTP block	DNMT1 inh	Scp1 inh	DNMT1 confirm	Beacon interf	others
Cc1c(Cl)cnc(NC(=O)COC(=O)c2ccc([N+](=O)[O-])s2)c1Cl	0	0	0	0	63	0	0	0
O=C(O)CC/C(=C/c1cccc(NC(=O)c2ccccc2Cl)c1)c1nc2ccccc2s1	0	0	-	0	0	0	-	-
C[C@H](CO)N1C[C@H](C)[C@@H](CN(C)C(=O)NC2CCCCC2)Oc2c(NS(=O)(=O)c3cn(C)cn3)cccc2C1=O	0	0	0	0	0	0	-	-
O=c1c2ccccc2c(=O)n(-c2ccccc2)n1CCCCBr	0	0	0	0	0	0	-	-
CCc1nc2sc3ccccc3c(=O)c2c(=O)n1Cc1ccco1	0	0	0	58	88	0	0	0
CCCC[n+]1c2ccccc2cc2ccccc21	0	0	0	0	0	0	-	-
CC(=O)Oc1cccc(/C=c2\sc3nc(-c4ccco4)nn3c2=O)c1	0	0	0	0	61	0	0	0
COc1ccc(N2CCN(S(=O)(=O)c3ccc(-c4cnc(C5CC5)o4)cc3)CC2)cc1	0	0	0	0	74	0	0	0
CCS(=O)(=O)N1Cc2ccccc2CC1C(=O)N1CCN(c2cccc(C)c2C)CC1 (stereo not given)	0	0	0	0	65	0	0	0
Cc1ccc(NC(=O)c2ccc3nc[nH]c3c2)c(O)c1	0	0	0	0	0	0	-	-
O=C1C(F)=CC(COC(c2ccccc2)(c2ccccc2)c2ccccc2)OC1n1cc(F)c(=O)[nH]c1=O (stereo not given)	0	0	-	0	0	0	-	-
Cc1nnn(-c2nonc2N)c1C(=O)N/N=C/c1cccc2ccccc12	0	0	0	0	59.7	0	0	0
CCCCN(CCCNC(=S)NCCCc1cnc[nH]1)c1ccc(Br)cn1	0	0	-	0	0	-	-	-
COc1cccc(NC(=O)Nc2nnc([C@H]3C[C@H](O)[C@@H](CO)O3)s2)c1	0	0	-	0	0	-	-	-
C=CCn1c(SCC(=O)NC(=O)NCc2ccco2)nc2sc(CC)cc2c1=O	0	0	0	0	62	0	0	0
CCCCCCN1C[C@H](n2cc(C3CC3)nn2)[C@@H](O)C[C@@H]1c1ccc(Cl)cc1	0	0	-	0	0	-	-	-
Cc1nc(C(=O)Nc2ccccc2Cl)cc2c1[nH]c1ccccc12	0	0	0	0	50	0	0	0
CC(C)CN(C(=O)COC(=O)c1cc2c(s1)CCC2)C1CCS(=O)(=O)C1 (stereo not given)	0	0	0	0	95.7	89.2	0	0
Cc1ccc(-n2cccc2/C=C2/C(=N)N3C(=NC2=O)SN=C3S(C)(=O)=O)cc1	0	0	0	0	76	0	0	0
NS(=O)(=O)c1ccc(N/N=C/c2cn(-c3ccccc3)nc2-c2cccs2)cc1	0	0	0	0	0	0	-	-
CC(C)(C)OC(=O)N1C(=O)[C@](OC(=O)c2ccccc2)(c2ccc(F)cc2)c2ccccc21	-	0	-	0	-	-	-	-
N=C1/C(=C/c2coc3ccccc3c2=O)C(=O)N=C2SC(c3ccco3)=NN12	0	0	0	0	65	54	0	0	DNMT1 interf DR=0
CC(O)C1CCC2C3CCC4CC(O)CCC4(C)C3C(=O)CC12C (stereo not given)	0	0	-	0	0	0	-	-
O=c1nc(Nc2ccccc2)sc2ccc([N+](=O)[O-])cc12	0	0	0	0	57	0	0	0
CCn1nc(NC(=O)CC(C)C)c2cc3cccc(C)c3nc21	0	0	0	0	0	0	-	-
SMILES	STEP block	SUMO1-SIM PPI	GRK2 inh	LMPTP block	DNMT1 inh	Scp1 inh	DNMT1 confirm	Beacon interf	others
CCc1ccc(NC(=O)c2noc3c2CCC3)cc1	0	0	0	0	80	0	0	0
Cc1ccc(/C=c2\sc3nc(-c4cccs4)nn3c2=O)o1	0	0	0	0	57	0	0	0
Cc1c(N2C(=O)c3ccc(Br)cc3C2=O)c(=O)n(-c2ccccc2)n1C	0	0	0	0	0	0	-	-
CCCCCCc1c(C)c2ccc(OCC(=O)N[C@@H](Cc3ccccc3)C(=O)O)cc2oc1=O	0	0	0	0	61	0	0	0
Cc1cccc(OCC(=O)NNC(=O)CSc2ncc(C#N)c(N)n2)c1	0	0	0	0	0	0	-	-
CCCSc1nc2c(c(=O)[nH]c(=O)n2C)n1Cc1ccc(C)cc1	0	0	0	0	54	0	0	0
CC(C)(C)c1ccc(CC(=O)N2CCC2(C)C(=O)NS(=O)(=O)c2ccccc2Cl)cc1 (stereo not given)	0	0	-	0	0	-	-	-
COc1ccc(-c2nn(-c3ccccc3)cc2/C=C2/SC(=S)N(CCC(=O)O)C2=O)cc1	0	0	0	0	75	85	89	0	DNMT1 interf DR=0
CC1(C(=O)NCc2cccnc2)Cc2c(-c3cccc(C(F)(F)F)c3)ccnc2O1 (stereo not given)	0	0	-	0	0	-	-	-
CN(C)C1CCCCC=CC(=O)NC1 (stereo not given)	0	0	-	0	52	-	0	0
O=c1oc2ccccc2c(N2CCCC2)c1[N+](=O)[O-]	0	0	0	0	0	0	-	-
O=C1c2ccccc2C(c2nnnn2-c2ccc3ccccc3c2)N1C1CC1 (stereo not given)	-	0	-	0	-	-	-	-
Cc1ccccc1-c1ccc(=O)n(CC(=O)Nc2ccc(S(=O)(=O)N(C)C)cc2)n1	0	0	0	0	0	0	-	-
CC(=O)c1cccc(-c2ccnc3c2CC(C(=O)Nc2ccc(C(C)C)cc2)O3)c1 (stereo not given)	0	0	-	0	0	-	-	-
CCOc1cc2c(C#N)c(N(CC)CC)nc(N)c2c(N)n1	0	49	0	0	85	0	0	0
CCCCCCCCC(=O)c1c(OC)oc(C=O)cc1=O	0	0	-	0	98	-	38	0	DNMT1 interf DR=0
CC1=NNC(=O)/C1=C\c1cn(-c2ccccc2)nc1-c1cccs1	0	0	0	0	0	0	-	-
CC(C)(C)OC(=O)NCc1ccc(NC(=O)c2nc[nH]c2C(=O)NCCCCNC(=O)c2[nH]cnc2C(=O)Nc2ccc(CNC(=O)OC(C)(C)C)cc2)cc1	0	0	0	0	61	0	0	0
CCOc1ccc(Cl)cc1-c1cc(C(=O)NC2CCCCC2)[nH]n1	0	0	-	0	74.3	-	0	0
Cc1ccc(S(=O)(=O)N(C)C[C@@H]2OCc3cnnn3CCCC(=O)N([C@@H](C)CO)C[C@H]2C)cc1	0	0	-	0	0	-	-	-
CCNC(=O)c1c(NC(=O)c2cc(-c3cc(C)ccc3O)n[nH]2)sc2c1CCCC2	0	0	0	0	76	0	0	0
Nc1ccc2nc(-c3cccc(-c4nc5ccc(N)cc5[nH]4)n3)[nH]c2c1	0	0	0	0	0	0	-	-
CC(C)Cc1ccc(C(C)CC2=CCC(CN(C)C)C2=O)cc1 (stereo not given)	0	0	-	0	0	0	-	-
O=C(NCc1ccccc1)C(c1ccc(C(F)(F)F)cc1)n1c(=O)c(-c2cc3ccccc3[nH]2)nc2ccccc21 (stereo not given)	-	0	-	0	-	-	-	-
